Data set [1] in a line: Antioxidant activity assessed as inhibition of superoxide anion generation measured for 3 mins by nitro blue tetrazolium assay. It counts as physicochemical. The method, boiled down: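 Cell-free superoxide generated by xanthine (1 mM) and xanthine oxidase (0.11 U/mL), with NBT (50 µM) as detector. Compounds in DMSO were tested up to 10 µM, with DMSO held at 0.1%. NBT reduction rate (dA560/dt) was read spectrophotometrically over 3 min from the linear part.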

Data set [2] relates to HFL1. As to the kind of experiment: Antifibrotic activity in HFL1 cells assessed as inhibition of cell viability after 48 hrs by sulforhodamine B assay. Type of data set: functional, cell-based. As to conditions: Homo sapiens, HFL1, 48 h. In short, it runs like this: (§1)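 HFL-1 human fetal lung fibroblasts (DMEM, 10% FCS, passages 14–18) seeded at 8000 cells/well, attached overnight, then exposed to a range of concentrations for 48 h in triplicate. Cells were fixed with TCA and stained with 0.4% SRB, bound dye was solubilized in Tris, and OD was read at 570 nm relative to control.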

Data set [3] relates to HFL1. Briefly: Antifibrotic activity in HFL1 cells assessed as inhibition of cell viability at >1 uM after 48 hrs by sulforhodamine B assay relative to control. It counts as functional. As to conditions: Homo sapiens, HFL1, 48 h. The method, boiled down:
as §1
(In general: In SRB staining, fixed cells bind dye roughly in proportion to their protein.)

The nature of data set [4]: Cytotoxicity against human NCI60 cells assessed as cell growth at 10^-5 M after 48 hrs by sulforhodamine B assay relative to control. Type of data set: functional. As to conditions: NCI60, 48 h, read-out: Activity. In short, it runs like this:
(§2)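 NCI ~60 human tumor cell line one-dose screen covering nine cancer types. Cells were preincubated 24–48 h, then exposed to compound at 10^-5 M for 48 h. SRB protein staining was the endpoint, and growth percent was calculated versus untreated control cells.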

Data set [5] is described as follows: Cytotoxicity against human MOLT4 cells assessed as cell growth at 10^-5 M after 48 hrs by sulforhodamine B assay relative to control. It counts as functional. Particulars: MOLT-4, 48 h, read-out: Activity. The method, boiled down:
as §2

Data set [6] can be described thus: Cytotoxicity against human RPMI8226 cells assessed as cell growth at 10^-5 M after 48 hrs by sulforhodamine B assay relative to control. Particulars: RPMI-8226, 48 h, read-out: Activity. Type of data set: functional. The method, boiled down: as §2
The next data set has as its system NCI-H522. As to the kind of experiment: Cytotoxicity against human NCI-H522 cells assessed as cell growth at 10^-5 M after 48 hrs by sulforhodamine B assay relative to control. It counts as functional. As to conditions: NCI-H522, 48 h, read-out: Activity. In short, it runs like this: as §2
Data set [7] can be described thus: Cytotoxicity against human UO31 cells assessed as cell growth at 10^-5 M after 48 hrs by sulforhodamine B assay relative to control. Type of data set: functional. Particulars: UO-31, 48 h, read-out: Activity. The method, boiled down: as §2
For data set [8], the system named is MDA-MB-435. Briefly: Growth inhibition of human MDA-MB-435 cells after 48 hrs by sulforhodamine B assay. Type of data set: functional. As to conditions: MDA-MB-435, 48 h. In short, it runs like this:
(§3)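 NCI ~60-cell-line panel with five 10-fold dilutions (10^-4 to 10^-8 M) and 48 h continuous exposure, using an SRB endpoint. Percentage growth was derived from time-zero, control and treated absorbances. […] Values are expressed as > or < when outside the tested range.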

The nature of data set [9]: Growth inhibition of human OVCAR3 cells after 48 hrs by sulforhodamine B assay. As to conditions: OVCAR-3, 48 h. Type of data set: functional. In short, it runs like this: as §3
A further data set deals with MCF7. Briefly: Growth inhibition of human MCF7 cells after 48 hrs by sulforhodamine B assay. It counts as functional. Particulars: MCF7, 48 h. The method, boiled down: as §3
Data set [10] in a line: Growth inhibition of human NCI60 cells after 48 hrs by sulforhodamine B assay. It counts as functional. As to conditions: NCI60, 48 h. The method, boiled down:
(§4)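 NCI ~60-cell-line panel with five 10-fold dilutions (10^-4 to 10^-8 M) and 48 h continuous exposure, using an SRB endpoint. Percentage growth was derived from time-zero, control and treated absorbances. Values are expressed as > or < when outside the tested range.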

Data set [11] can be described thus: Growth inhibition of human HCT116 cells after 48 hrs by sulforhodamine B assay. Type of data set: functional. Particulars: HCT-116, 48 h. The method, boiled down: as §4
The test system of another data set is U-251. Briefly: Growth inhibition of human U251 cells after 48 hrs by sulforhodamine B assay. It counts as functional. Particulars: U-251, 48 h. In short, it runs like this: as §3
The nature of data set [12]: Growth inhibition of human RPMI8226 cells after 48 hrs by sulforhodamine B assay. Type of data set: functional. As to conditions: RPMI-8226, 48 h. In short, it runs like this:
as §3

For a further data set, the system named is SR. Briefly: Growth inhibition of human SR cells after 48 hrs by sulforhodamine B assay. It counts as functional. In short, it runs like this:
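NCI 60-cell-line panel, five-dose screen: cells inoculated and preincubated 24-48 h, then exposed continuously for 48 h to five 10-fold dilutions from 10^-4 to 10^-8 M. Protein measured by SRB staining at time zero, in untreated control and in treated wells.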

For the next data set, the system named is KM12. Briefly: Growth inhibition of human KM12 cells after 48 hrs by sulforhodamine B assay. It counts as functional. As to conditions: KM12, 48 h. In short, it runs like this: as §3
The nature of data set [13]: Growth inhibition of human SW620 cells after 48 hrs by sulforhodamine B assay. It counts as functional. As to conditions: SW-620, 48 h. The method, boiled down: as §3
A short description of data set [14]: Cytotoxicity against human SNB75 cells assessed as cell growth at 10^-5 M after 48 hrs by sulforhodamine B assay relative to control. It counts as functional. Particulars: SNB-75, 48 h, read-out: Activity. The method, boiled down: as §2
Data set [15] can be described thus: Cytotoxicity against human SF295 cells assessed as cell growth at 10^-5 M after 48 hrs by sulforhodamine B assay relative to control. It counts as functional. Particulars: SF-295, 48 h, read-out: Activity. The method, boiled down:
as §2

For data set [16], the system named is MDA-MB-435. Briefly: Cytotoxicity against human MDA-MB-435 cells assessed as cell growth at 10^-5 M after 48 hrs by sulforhodamine B assay relative to control. Type of data set: functional. As to conditions: MDA-MB-435, 48 h, read-out: Activity. In short, it runs like this:
as §2

The mark [17] stands for this setting: read-out: LC50 (the source's name).

The structures appear in SMILES notation. Bounds are passed on as bounds.

Experimental findings from ChEMBL document CHEMBL3779799, “Antifibrotic and anticancer action of 5-ene amino/iminothiazolidinones” (Eur J Med Chem, 2016) are described below.

The IC50 is the point on the concentration scale where inhibition reaches its midpoint. As for `CN(C1=NC(=O)/C(=C2/C(=O)Nc3ccccc32)S1)c1ccc(O)cc1`, the IC50 in [1] was found to be 350 nM; with HFL1 [2], 1780 nM. Further, the figures for the Emax (in data set [1] (0.05 h); with HFL1 [3]) were 71.7% and 27.3%, respectively. The growth at 10 µM turned out to be 85.6% in data set [4]; 60.2% in data set [5]; 55.2% in [6]; 65.2% in the data set on NCI-H522; 21.4% in [7].

For orientation: GI50 means the concentration that inhibits growth by half. Low readings indicate more potent growth inhibition, high ones less potent growth inhibition. In the case of `O=C1N=C(Nc2ccc(O)cc2)S/C1=C\c1ccccc1`, the 50% growth inhibitory concentration (GI50) with MDA-MB-435 [8] is 210 nM; in data set [9], 710 nM; in the data set on MCF7, 250 nM; in [10] it was 12900 nM; in data set [11], 320 nM; in the data set on U-251, 680 nM. Also, the GI50 came to 600 nM in [12], 90 nM with SR, 870 nM with KM12 and 470 nM in data set [13]. The TGI is 920 nM in the data set with MDA-MB-435 [8]; more than 100000 nM in data set [9]; more than 100000 nM in the data set on MCF7; 89100 nM in data set [10] (read-out: pTGI (converted)); more than 100000 nM in data set [11]; more than 100000 nM in the data set with U-251. Moreover, the TGI (in data set [12]; in the data set on KM12; in [13]) was more than 100000 nM each time. In addition, the CC50 in the data set with MDA-MB-435 [8] (setting [17]) is more than 100000 nM; in [9] (setting [17]), more than 100000 nM; with MCF7 (setting [17]), more than 100000 nM; in [10] (read-out: pLC50 (the source's name) (converted)), 100000 nM; in data set [11] (setting [17]) it was more than 100000 nM; in data set [12] (setting [17]), more than 100000 nM. Besides, the CC50 (with SR (setting [17]); with KM12 (setting [17]); in [13] (setting [17])) was more than 100000 nM in each case. Besides, the concentration for half-maximal inhibition (IC50) in the data set on HFL1 [2] worked out at 90 nM. Also, the Emax in the data set on HFL1 [3] turned out to be 23.8%. In the data set with U-251, this compound returned an LC50 (concentration killing 50% of cells) of more than 100000 nM.

In the case of `COc1ccc(-c2nnc(NC3=NC(=O)/C(=C/c4ccc(N(C)C)cc4)S3)o2)cc1`, the IC50 in the data set with HFL1 [2] came out at 150 nM. Besides, the Emax in the data set with HFL1 [3] was 52.4%. The growth at 10 µM is 92.8% in data set [4], 60.4% in data set [14], 69.8% in data set [15] and 47.8% in the data set with MDA-MB-435 [16].
